Measured values reported in ChEMBL document CHEMBL4130581, “Securamine Derivatives from the Arctic Bryozoan Securiflustra securifrons” (J Nat Prod, 2017).
Activity calls are given as the source filed them. The rule behind the calls is not given here.

How the values were obtained:
A2058 [1] = assay: Cytotoxicity in human A2058 cells assessed as reduction in cell survival incubated for 72 hrs by MTS assay; assay type: functional, cell-based; conditions: A2058, 72 h
In short: (§1)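 A2058 human melanoma cells grown in D-MEM with 10% FBS and L-alanyl-L-glutamine at 37 °C, 5% CO2. Seeded at 2000 cells/well and allowed to adhere 24 h. Exposed to a range of concentrations for 4, 24, 48 or 72 h. MTS added for 1 h, then absorbance read at 485 nm. Survival normalised to 1% DMSO (negative) and 0.5% Triton X-100 (positive) controls. Triplicate wells, three independent experiments.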

HT-29 [2] = assay: Cytotoxicity in human HT-29 cells assessed as reduction in cell survival incubated for 72 hrs by MTS assay; assay type: functional, cell-based; conditions: HT-29, 72 h
In short: (§2)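 HT-29 colon adenocarcinoma cells kept in RPMI with 10% FBS and L-alanyl-L-glutamine at 37 °C, 5% CO2. Seeded at 2000 cells/well and left 24 h before 72 h exposure to various concentrations. MTS reagent for 1 h, then absorbance at 485 nm. Survival scaled between 1% DMSO and 0.5% Triton X-100 controls. IC50 from eight concentration points. Means ± SD of three independent determinations.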

MCF7 [3] = assay: Cytotoxicity in human MCF7 cells assessed as reduction in cell survival incubated for 72 hrs by MTS assay; assay type: functional, cell-based; conditions: MCF7, 72 h
In short: (§3)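 MCF-7 breast adenocarcinoma cells in E-MEM with 10% FBS, L-alanyl-L-glutamine, nonessential amino acids, sodium pyruvate and sodium bicarbonate at 37 °C, 5% CO2. Plated at 2000 cells/well and left 24 h, then treated 72 h across a concentration range. MTS for 1 h, read at 485 nm. Survival relative to 1% DMSO and 0.5% Triton X-100 controls. IC50 by regression on eight concentrations. Three independent experiments, mean ± SD.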

MRC5 [4] = assay: Cytotoxicity in human MRC5 cells assessed as reduction in cell survival incubated for 72 hrs by MTS assay; assay type: cell-based; conditions: MRC5, 72 h
In short: (§4)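 Nonmalignant MRC-5 lung fibroblasts in supplemented E-MEM (10% FBS, glutamine, NEAA, pyruvate, bicarbonate) at 37 °C, 5% CO2. Seeded at 4000 cells/well and allowed 24 h to adhere. Exposed to ranging concentrations for 24 or 72 h. MTS added for 1 h, absorbance at 485 nm. Survival normalised to 1% DMSO and 0.5% Triton X-100 controls. Triplicates, three independent experiments.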

A2058 [5] = assay: Cytotoxicity in human A2058 cells assessed as reduction in cell survival by MTS assay; assay type: functional, cell-based; conditions: TDE = time-dependent effect; in short: as §1
HT-29 [6] = assay: Cytotoxicity in human HT-29 cells assessed as reduction in cell survival by MTS assay; assay type: functional, cell-based; conditions: TDE = time-dependent effect; in short: as §2
MCF7 [7] = assay: Cytotoxicity in human MCF7 cells assessed as reduction in cell survival by MTS assay; assay type: functional, cell-based; conditions: TDE = time-dependent effect; in short: as §3
MRC5 [8] = assay: Cytotoxicity in human MRC5 cells assessed as reduction in cell survival by MTS assay; assay type: cell-based; conditions: TDE = time-dependent effect; in short: as §4
A2058 [9] = assay: Cytotoxicity in human A2058 cells assessed as reduction in cell survival at 0.313 to 10 uM incubated for 4 hrs by MTS assay; assay type: functional, cell-based; in short: as §1
A2058 [10] = assay: Cytotoxicity in human A2058 cells assessed as reduction in cell survival incubated for 24 hrs by MTS assay; assay type: functional, cell-based; conditions: A2058, 24 h; in short: as §1
A2058 [11] = assay: Cytotoxicity in human A2058 cells assessed as reduction in cell survival incubated for 48 hrs by MTS assay; assay type: functional, cell-based; conditions: A2058, 48 h; in short: as §1
MRC5 [12] = assay: Cytotoxicity in human MRC5 cells assessed as reduction in cell survival incubated for 24 hrs by MTS assay; assay type: cell-based; conditions: MRC5, 24 h; in short: as §4

Structure (SMILES) | IC50 (A2058 [1]) [µM] | IC50 (HT-29 [2]) [µM] | IC50 (MCF7 [3]) [µM] | IC50 (MRC5 [4]) [µM] | Activity (A2058 [5]) | Activity (HT-29 [6]) | Activity (MCF7 [7]) | Activity (MRC5 [8]) | Activity (A2058 [9]) | IC50 (A2058 [10]) [µM] | IC50 (A2058 [11]) [µM] | IC50 (MRC5 [12]) [µM]
CC1(C)[C@@H](Cl)C[C@]23[C@@H]4CC(=O)N2C=CC2=NC(=O)N[C@@]21N3c1cc(Br)ccc14 | 20 | 21 | 23 | 30 | – | – | – | – | – | – | – | –
CO[C@H]1[C@H](O)C2=NC(=O)N[C@@]23N2c4cc(Br)c(Br)c(Br)c4[C@H]4CC(=O)N1[C@]42C[C@H](Cl)C3(C)C | > 50 | > 50 | > 50 | > 50 | – | – | – | – | – | – | – | –
CC1(C)[C@@H](Cl)C[C@]23[C@@H]4CC(=O)N2C=CC2=NC(=O)N[C@@]21N3c1cc(Br)c(Br)cc14 | 2.7 | 2.5 | 2.4 | 5.3 | – | – | – | – | – | – | – | –
CC1(C)[C@@H](Cl)C[C@]23[C@@H]4CC(=O)N2C=CC2=NC(=O)N[C@@]21N3c1cc(Br)cc(Br)c14 | 6.7 | 10 | 8.5 | 9.6 | – | – | – | – | – | – | – | –
CC1(C)[C@@H](Cl)C[C@]23[C@@H]4CC(=O)N2C=CC2=NC(=O)N[C@@]21N3c1cc(Br)c(Br)c(Br)c14 | 1.4 | 1.9 | 2.1 | 2.7 | Tde | Tde | Tde | Tde | inactive | 2.8 | 1.8 | > 10
